# Source: ChEMBL document CHEMBL4130355, “Development of a series of novel 4-anlinoquinazoline derivatives possessing quinazoline skeleton: Design, synthesis, EGFR kinase inhibitory efficacy, and evaluation of anticancer activities in vitro” (Eur J Med Chem, 2017)
# Calls of active or inactive are those of the source. The calls are words filed in the database; no cut-off is given here.
# How the values were obtained:
# [1] = system: MCF7; assay: Antiproliferative activity against human MCF7 cells after 72 hrs by MTT assay; format: functional, cell-based; conditions: MCF7, 72 h
# [2] = system: HepG2; assay: Induction of apoptosis in human HepG2 cells assessed as caspase-3 activity at 20 uM after 48 hrs by colorimetric assay relative to control; format: functional
# In short: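 After 48 h treatment, HepG2 were rinsed in ice-cold PBS and lysed 1–1.5 h on ice in buffer with 1% DTT. Lysate was spun at 10,000×g for 1 min at 4 °C; supernatant protein was measured by Bradford. Supernatant was mixed with 2× reaction buffer (1% DTT) plus caspase-3 chromogenic peptide substrate, held 4 h at 37 °C, and read at 405 nm.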
# [3] = system: HepG2; assay: Induction of apoptosis in human HepG2 cells assessed as intracellular free Ca2+ levels at 20 uM after 48 hrs by FL1 channel/FACS analysis (reference value: 14.2%); format: functional
# In short: (§1)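 HepG2 seeded at 5.0 × 10^5 cells/mL, 24 h at 37 °C in 5% CO2, then treated 48 h (2.5–20 µM). Harvested cells were washed in ice-cold PBS and loaded with 4 µM Fluo-3/AM for 30 min. After trypsinizing, they were washed twice and resuspended in HEPES, and fluorescence was measured in the FL-1 channel by flow cytometry. Values are averages of at least three independent experiments.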
# [4] = system: HepG2; assay: Induction of apoptosis in human HepG2 cells assessed as budded nuclei formation at 2.5 to 20 uM after 48 hrs by Hoechst 33342/propidium iodide double staining based laser scanning confocal microscopy; format: functional, cell-based
# In short: (§2)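 HepG2 plated at 5.0 × 10^4 cells/well in DMEM with 10% FBS, 24 h at 37 °C, then treated 48 h (2.5–20 µM). After two ice-cold PBS washes, cells were stained with Hoechst 33342/PI mixed 1:1 for 30 min at 37 °C in the dark, washed three times, and imaged by laser scanning confocal microscopy at 200×.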
# [5] = system: A549; assay: Antiproliferative activity against human A549 cells at 50 uM after 72 hrs by MTT assay relative to control; format: functional
# In short: (§3)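 MTT assay in triplicate wells. Cells (2 × 10^3/well) were attached 24 h, then treated at 0.1, 1, 10, 50 or 100 µM for 24, 48 or 72 h. MTT added for 4 h, SDS solubilisation, absorbance at 570/650 nm. Inhibition = 1 − (OD treated − blank)/(OD control − blank). Reported as mean ± SD of three independent experiments.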
# [6] = system: HepG2; assay: Antiproliferative activity against human HepG2 cells at 0.1 uM after 72 hrs by MTT assay realtive to control; format: functional; in short: as §3
# [7] = system: HepG2; assay: Induction of apoptosis in human HepG2 cells assessed as elevation in ROS levels after 48 hrs by DCFH-DA fluorescence-based spectrometry; format: functional, cell-based
# In short: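 HepG2 seeded at 5.0 × 10^5 cells/mL, 24 h at 37 °C in 5% CO2, then treated 48 h. Harvested cells were washed twice in ice-cold PBS and loaded with 10 µM DCFH-DA for 30 min at 37 °C. They were then trypsinized, washed and resuspended in ice-cold HBSS, and DCF fluorescence was read on a fluorescence spectrometer.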
# [8] = system: HepG2; assay: Induction of apoptosis in human HepG2 cells assessed as nuclear fragmentation at 2.5 to 20 uM after 48 hrs by Hoechst 33342/propidium iodide double staining based laser scanning confocal microscopy; format: functional, cell-based; in short: as §2
# [9] = system: HepG2; assay: Antiproliferative activity against human HepG2 cells at 50 uM after 48 hrs by MTT assay realtive to control; format: functional; in short: as §3
# [10] = target: T1, Epidermal growth factor receptor (Homo sapiens, UniProt P00533); conditions: HEK293, at 10 pM
# [11] = target: T1, Epidermal growth factor receptor; format: cell-based, HEK293
# [12] = system: HepG2; assay: Induction of apoptosis in human HepG2 cells assessed as viable cells at 5 uM after 48 hrs by Annexin V-FITC/propidium iodide double staining-based flow cytometry (reference value: 86.4%); format: functional; conditions: HepG2, 48 h, read-out: Activity
# [13] = system: A549; assay: Antiproliferative activity against human A549 cells at 1 uM after 72 hrs by MTT assay relative to control; format: functional; in short: as §3
# [14] = system: HepG2; assay: Antiproliferative activity against human HepG2 cells at 50 uM after 24 hrs by MTT assay realtive to control; format: functional; in short: as §3
# [15] = system: HepG2; assay: Antiproliferative activity against human HepG2 cells at 1 uM after 72 hrs by MTT assay realtive to control; format: functional; in short: as §3
# [16] = system: A549; assay: Antiproliferative activity against human A549 cells at 10 uM after 24 hrs by MTT assay relative to control; format: functional; in short: as §3
# [17] = system: HepG2; assay: Cytotoxicity against human HepG2 cells at 10 uM after 48 hrs by LDH release assay (reference value: 100%); format: functional
# In short: (§4)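 LDH release. HepG2 cells at 1.0 × 10^5/well were incubated 24 h at 37 °C, then treated at 2.5–40 µM for 48 h. Cells lysed with 2% lysate for 1 h gave the full-release (100%) reference; medium-only cells were the low control. LDH in the supernatant was measured per kit. Triplicates, three independent repeats.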
# [18] = system: HepG2; assay: Induction of apoptosis in human HepG2 cells assessed as viable cells at 10 uM after 48 hrs by Annexin V-FITC/propidium iodide double staining-based flow cytometry (reference value: 86.4%); format: functional; conditions: HepG2, 48 h, read-out: Activity
# [19] = system: HepG2; assay: Antiproliferative activity against human HepG2 cells at 1 uM after 24 hrs by MTT assay realtive to control; format: functional; in short: as §3
# [20] = system: HepG2; assay: Induction of mitochondrial membrane potential loss in human HepG2 cells assessed as mitochondrial membrane potential levels at 10 uM after 48 hrs by rhodamine-123 dye based FACS analysis (reference value: 90.4%); format: functional
# [21] = system: HepG2; assay: Antiproliferative activity against human HepG2 cells at 10 uM after 72 hrs by MTT assay realtive to control; format: functional; in short: as §3
# [22] = system: A549; assay: Antiproliferative activity against human A549 cells at 10 uM after 72 hrs by MTT assay relative to control; format: functional; in short: as §3
# [23] = system: HepG2; assay: Antiproliferative activity against human HepG2 cells after 72 hrs by MTT assay; format: functional, cell-based; conditions: HepG2, 72 h
# [24] = system: A549; assay: Antiproliferative activity against human A549 cells at 100 uM after 24 hrs by MTT assay relative to control; format: functional; in short: as §3
# [25] = system: HepG2; assay: Cytotoxicity against human HepG2 cells at 20 uM after 48 hrs by LDH release assay (reference value: 100%); format: functional; in short: as §4
# [26] = system: HepG2; assay: Cell cycle arrest in human HepG2 assessed as accumulation at S phase at 2.5 uM after 48 hrs by propidium iodide-staining based flow cytometry (reference value: 21.46%); format: functional
# In short: (§5)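 HepG2 cells at 5.0 × 10^5/well were grown 24 h, then treated at 0, 2.5, 5.0 or 10.0 µM for 48 h alongside medium-only wells. Cells fixed in 70% ice-cold ethanol for ≥24 h, treated with RNase A at 37 °C for 30 min, then stained with propidium iodide for 30 min at 4 °C in the dark. DNA content read by flow cytometry. Average of at least three experiments.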
# [27] = system: HepG2; assay: Cell cycle arrest in human HepG2 assessed as accumulation at S phase at 5 uM after 48 hrs by propidium iodide-staining based flow cytometry (reference value: 21.46%); format: functional; in short: as §5
# [28] = system: HepG2; assay: Induction of apoptosis in human HepG2 cells assessed as intracellular free Ca2+ levels after 48 hrs by FL1 channel/FACS analysis; format: functional, cell-based; in short: as §1
# T1 sequence (P00533 whole entry): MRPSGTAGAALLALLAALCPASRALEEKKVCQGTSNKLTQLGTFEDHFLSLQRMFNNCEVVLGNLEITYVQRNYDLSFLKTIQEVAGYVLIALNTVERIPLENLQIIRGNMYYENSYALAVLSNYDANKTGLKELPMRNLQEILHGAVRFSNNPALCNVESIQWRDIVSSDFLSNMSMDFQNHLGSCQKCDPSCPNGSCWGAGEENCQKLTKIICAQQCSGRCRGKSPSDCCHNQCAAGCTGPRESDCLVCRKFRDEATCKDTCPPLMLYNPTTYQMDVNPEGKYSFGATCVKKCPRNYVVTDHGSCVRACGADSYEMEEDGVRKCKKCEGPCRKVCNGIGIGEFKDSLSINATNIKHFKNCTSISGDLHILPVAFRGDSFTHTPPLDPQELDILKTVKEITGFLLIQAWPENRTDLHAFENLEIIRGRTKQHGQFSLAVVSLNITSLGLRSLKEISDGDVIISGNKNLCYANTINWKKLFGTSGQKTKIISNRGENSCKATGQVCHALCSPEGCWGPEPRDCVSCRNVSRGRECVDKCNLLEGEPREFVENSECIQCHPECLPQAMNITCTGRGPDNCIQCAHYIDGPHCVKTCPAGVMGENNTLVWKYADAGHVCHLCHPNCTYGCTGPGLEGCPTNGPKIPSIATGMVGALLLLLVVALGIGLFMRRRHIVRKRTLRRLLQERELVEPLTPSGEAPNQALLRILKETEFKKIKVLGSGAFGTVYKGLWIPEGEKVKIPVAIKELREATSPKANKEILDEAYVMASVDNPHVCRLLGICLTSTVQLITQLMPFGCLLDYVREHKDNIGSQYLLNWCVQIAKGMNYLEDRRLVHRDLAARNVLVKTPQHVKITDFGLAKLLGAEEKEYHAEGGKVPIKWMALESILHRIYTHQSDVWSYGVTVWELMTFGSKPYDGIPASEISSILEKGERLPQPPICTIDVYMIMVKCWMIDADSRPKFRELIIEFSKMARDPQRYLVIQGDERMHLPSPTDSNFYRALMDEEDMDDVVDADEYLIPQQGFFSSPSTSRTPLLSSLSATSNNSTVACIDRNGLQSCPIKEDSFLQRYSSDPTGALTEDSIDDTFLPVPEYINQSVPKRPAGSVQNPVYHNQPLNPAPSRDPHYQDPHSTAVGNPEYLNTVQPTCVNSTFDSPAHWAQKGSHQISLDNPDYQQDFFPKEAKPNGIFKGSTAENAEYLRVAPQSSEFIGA
smiles,measurement,setting,value
COc1cc2c(Nc3ccc(C#N)cc3)ncnc2cc1OCCCN1CCC(c2ccccc2)CC1,IC50,[1],9.8 µM
same,Activity,[2],196%
same,Activity,[3],52.7%
same,Activity,[4],Active
same,Activity,[5],86.6%
same,Activity,[6],7.4%
same,Activity,[7],Dose-dependent effect
same,Activity,[8],Active
same,Activity,[9],108%
same,inhibition,[10],17.9%
same,IC50,[11],3.62 nM
same,viability at 5 µM,[12],17.3%
same,Activity,[13],1.5%
same,Activity,[14],99.1%
same,Activity,[15],13.7%
same,Activity,[16],24.7%
same,Activity,[17],69.27%
same,viability at 10 µM,[18],1.3%
same,Activity,[19],7.9%
same,Activity,[20],84%
same,Activity,[21],63.6%
same,Activity,[22],34.1%
same,IC50,[23],4.61 to 5.29 µM
same,Activity,[24],91.8%
same,Activity,[25],52.94%
same,Activity,[26],22.44%
same,Activity,[27],25.1%
same,Activity,[28],Dose-dependent effect
